Data: the M2OR odorant receptor database

Biological target: T1, OR2W3 (Homo sapiens) (UniProt Q7Z3T1)
T1 sequence (whole entry): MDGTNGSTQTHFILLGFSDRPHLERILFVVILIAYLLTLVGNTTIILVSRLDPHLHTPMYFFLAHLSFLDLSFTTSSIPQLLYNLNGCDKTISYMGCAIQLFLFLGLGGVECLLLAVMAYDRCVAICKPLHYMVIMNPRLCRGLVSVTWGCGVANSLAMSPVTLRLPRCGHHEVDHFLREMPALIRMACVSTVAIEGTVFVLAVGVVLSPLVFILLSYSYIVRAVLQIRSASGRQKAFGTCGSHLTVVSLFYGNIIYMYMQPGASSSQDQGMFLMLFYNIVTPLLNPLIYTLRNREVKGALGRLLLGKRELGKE
Conditions: stereoisomer not certain
Outline: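 Each entry records the cell line, G-protein, co-transfected protein and tags used. Methods varied with the source, often transient luciferase assays in mammalian cell lines. A receptor–molecule pair is called responsive (active) if the original authors judged its signal statistically different from baseline and non-responsive (inactive) otherwise.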

Odorant receptor agonist call, inactive:
CCCO
CCCCCCCCCCCC(=O)OC
CCCCCCCCCC(=O)OCC
CCCCCCCCCCCCCC(=O)OC
CCCCCCCCO
CCCCCCCCCC(=O)OC
CCCCC(=O)C(C)=O
CCCCOCC(C)O (stereo unspecified)
CCCCCCCCCCCCCCCC(=O)OCC
CCCCCCCCCCCCCCCCCC(=O)[O-].[H+]
Cc1ccc(C(C)C)cc1
Cc1cccc(C)c1C
CCC(C)CO (stereo unspecified)
CC(C)=CCCC(C)=CCCC(C)=CCO
CCCCCCCCCCCCCCC(=O)O
CC(O)C(=O)[O-].[H+] (stereo unspecified)
CCC(=O)O
CCCCCCCCCCCCCCCC(=O)OC
CC(C)=CCCC(C)=CCO
CCC(O)CC
Cc1cnc(C)cn1
CCCCCCCCCCCCCCCCCC(=O)OCC
O=c1ccc2ccccc2o1
CCCCCCCC(=O)OC
COc1ccc2[nH]cc(CCNC(C)=O)c2c1
CCCCCCCCCCCCCC(=O)O
CC(=O)O
CCCCCCCCCCCC(=O)OCC
CCCCCCCCCCCCCC(=O)OCC
CCCCCCCC(=O)OCC
CCCCCCCCCCCCO
C=C1CCC2CC1C2(C)C (stereo unspecified)
C=C(C)C1CC=C(C)CC1 (stereo unspecified)
CCCC(=O)CC
CC1=CCC2CC1C2(C)C (stereo unspecified)
CCCCCCCCCCCCCCCC(=O)[O-].[H+]
